Compound activity deposited in PubChem BioAssay by several laboratories.
In the library only some 2.4% were active in any assay of this set; here they are far more common.
MEX-5 binding: MEX-5 zinc finger RNA-binding disruptors – biochemical, C. elegans, fluorescence polarization, MLPCN library, primary screen; MEX-5/FITC-TCR2 RNA binding; stronger effect = lower value; 300,000 tested, 0.38% active; Zinc finger protein mex-5 (Caenorhabditis elegans), Q9XUB2; activity score (negative = inhibition of binding), % at 10 µM; AID 1832, 2009;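 active = inhibition past about -25% in most replicates, and total fluorescence under double the plate's negative control median, limit read from the data; inconclusive = replicates evenly split on the limit, or fluorescence at least double controls; inactive = too little inhibition in most replicates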;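 note: 0% = DMSO and -100% = 5 µM competing unlabeled TCR2 RNA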
Target sequence (Q9XUB2 whole entry, looked up): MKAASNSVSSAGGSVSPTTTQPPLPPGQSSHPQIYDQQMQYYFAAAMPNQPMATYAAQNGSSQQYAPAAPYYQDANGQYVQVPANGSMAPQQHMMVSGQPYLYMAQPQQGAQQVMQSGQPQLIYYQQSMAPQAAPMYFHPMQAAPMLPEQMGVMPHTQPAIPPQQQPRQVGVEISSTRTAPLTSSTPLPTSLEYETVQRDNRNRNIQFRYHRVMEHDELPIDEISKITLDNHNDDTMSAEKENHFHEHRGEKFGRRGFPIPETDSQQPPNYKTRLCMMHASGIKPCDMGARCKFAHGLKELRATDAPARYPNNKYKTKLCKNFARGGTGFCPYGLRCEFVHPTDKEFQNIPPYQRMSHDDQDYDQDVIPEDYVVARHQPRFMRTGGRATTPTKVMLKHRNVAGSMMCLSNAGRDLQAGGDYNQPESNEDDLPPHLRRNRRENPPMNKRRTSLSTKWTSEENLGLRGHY
LANA-H2B inh: blockers of LANA interaction with H2A/H2B – biochemical, FP readout, HTS, primary screen | Protein LANA1 (Human herpesvirus 8 type P (isolate GK18)), Q9QR71 | cell-free LANA-H2A/H2B peptide, fluorescence polarization | inhibition, % (concentration not given with the values) | 320,000 tested, 0.6% active | AID 2629, 2010; in the data active = inhibition mostly above about 10%, no sharp cut-off; inactive = mostly below about 6.7%
EBV gp42 block: Epstein-Barr virus gp42 inhibitors, primary screen, biochemical, uHTS, fluorescence polarization | Glycoprotein 42 (Epstein-Barr virus (strain AG876)), Q1HVG2 | Fluorescence polarization binding assay, mP read-out | inhibition, % (tested at 21.74 µM) | 220,000 tested, 0.42% active | AID 1085, 2008; in the data active = inhibition above about 50%
Target sequence (Q1HVG2 whole entry, looked up): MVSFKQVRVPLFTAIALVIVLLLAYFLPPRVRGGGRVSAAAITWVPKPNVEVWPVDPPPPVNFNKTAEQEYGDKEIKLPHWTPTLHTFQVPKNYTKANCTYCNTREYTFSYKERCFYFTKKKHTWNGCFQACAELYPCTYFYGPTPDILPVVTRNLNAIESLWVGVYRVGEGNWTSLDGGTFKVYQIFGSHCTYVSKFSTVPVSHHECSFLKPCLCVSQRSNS
Runt-SMMHC FRET: inhibitors of RUNX1 Runt–CBFb-SMMHC binding, primary screen, biochemical, FRET, Cerulean-Runt, Venus-CBFb-SMMHC, uHTS; Runt-related transcription factor 1 (Homo sapiens) + Core-binding factor subunit beta …; Cerulean-Runt/Venus-CBFb-SMMHC FRET ratio 530/480, 1 h; inhibition, % at 20 µM; 220,000 tested, 0.74% active; AID 1434, 2008;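 active = mean inhibition across duplicate retests at 20 µM reaching about 50%, limit read from the data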;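 note: 0% = DMSO wells and 100% = wells with excess untagged CBFb-SMMHC; inhibitors lower the FRET ratio by blocking Runt binding to CBFb-SMMHC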
RanGTP-Impb inh: inhibitors of RanGTP-importin-beta interaction, primary screen, biochemical, FRET, CFP-Ran, YFP-importin-beta, homogeneous. Ran GTPase (GTP-bound) - importin-beta complex. cell-free CFP-Ran/YFP-importin-beta FRET ratio. inhibition, % (test concentration not listed). 300,000 tested, 1.1% active;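 active = more than half of the replicate wells show a fall in the fluorescence ratio signal beyond about 16%, limit read from the data, passing the limit was not always enough; inconclusive = exactly half of the replicate wells pass the set limit; inactive = fewer than half of replicates pass the limit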;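 note: 0% = DMSO wells and 100% = Ran loaded with GDP instead of GTP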
Runt-CBFb FRET: inhibitors of RUNX1 Runt–CBFb binding, primary screen, biochemical, FRET, Cerulean-Runt, Venus-CBFb, uHTS. Cerulean-Runt/Venus-CBFb FRET ratio 530/480, 1 h. inhibition, % at 20 µM. 220,000 tested, 0.46% active. AID 1496, 2009;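 active = inhibition over about 50% at 20 µM in the single-dose screen, limit read from the data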;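 note: 0% = DMSO wells and 100% = excess unlabeled CBFb competitor control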
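Measured by: fluorescence energy transfer, 422 nm excitation, 530/480 nm emission; Assay system: Cerulean-Runt domain; Medium: Tris pH 7.5 buffer with BSA; Measure: loss of energy transfer signal; Controls: 5 µM unlabeled CBFb as full-inhibition high control; Incubation: protein complex preformed 1 h, compound exposure 1 h, room temperature, dark.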
An asterisk follows results filed as active; i = inactive; ? = inconclusive; . = not tested or not shown; + = active, no number.

SMILES | MEX-5 binding | LANA-H2B inh | EBV gp42 block | Runt-SMMHC FRET | RanGTP-Impb inh | Runt-CBFb FRET
COc1cccc(C(=O)Nc2nc3c(s2)CN(C)CC3)c1 | 0 | -4 | -16 | 87* | 9 | .
COc1ccc(OC)c(C(C)NC(=O)Nc2cccc(C(C)=O)c2)c1 (stereo not drawn) | -5 | 0 | -6 | -2 | 1 | -1
Cc1ccc2oc(=O)c3cc(C(=O)NCCCN4CCCCCC4)sc3c2c1 | -2 | 2 | . | . | 3 | .
O=C(CCc1nc(-c2ccc(Cl)cc2)no1)NCc1ccccc1CN1CCOCC1 | . | -4 | . | . | . | .
Cc1cc(S(=O)(=O)Nc2ccc(C(=O)NCC3CCCO3)cc2)ccc1F (stereo not drawn) | . | 5 | . | . | . | .
N=c1c(C(=O)NC2CCCC2)cc2c(=O)n3ccccc3nc2n1CCN1CCOCC1 | 0 | -1 | -19 | 77* | 99* | 99*
COCCn1c(=O)[nH]c2cc(C(=O)NCCc3ccc(S(N)(=O)=O)cc3)ccc2c1=O | 2 | 0 | -4 | 1 | -2 | -2
CN1CCN(S(=O)(=O)c2cccc(C(=O)Nc3sc4c(c3C(N)=O)CCCC4)c2)CC1 | 2 | -5 | -12 | 7 | -3 | -5
O=C1NC[C@@H](Cc2cccc3ccccc23)N(CCC23CC4CC(CC(C4)C2)C3)C1=O | -1 | -1 | . | . | 8 | .
O=c1cccccc1NCc1ccccc1 | -1 | 4 | -4 | 9 | 0 | 10
CCc1ccc(CN2CCCC(CCC(=O)N3CCN(c4ccccn4)CC3)C2)o1 (stereo not drawn) | -1 | -6 | -12 | -37 | 0 | 1
Cn1cnnc1SCC(=O)c1c[nH]c2ccccc12 | 1 | 6 | -3 | -2 | 31* | -2
O=C(N/C(=C\c1ccco1)C(=O)N1CCCC1CO)c1ccccc1 (stereo not drawn) | -10 | 21* | . | . | 1 | .
CCOC(=O)C1CCN(C(=O)c2cc(COc3ccc(OC)c4ccccc34)on2)CC1 | -1 | 1 | . | . | -1 | .
Cc1ccc(NC(=O)CS(=O)(=O)c2cn(CC(=O)N3CCOCC3)c3ccccc23)cc1 | -1 | 18* | -7 | 18 | 3 | 0
CCCCn1c(NC(=O)c2ccc(F)cc2)c(C#N)c2nc3ccccc3nc21 | -4 | -7 | . | . | 18* | .
O=C(O)[C@H]1CCCC[C@H]1C(=O)Nc1ccc(S(=O)(=O)N2CCOCC2)cc1 | 0 | -5 | . | . | 17* | .
COc1ccccc1C(=O)NCCC(=O)NCC1COc2ccccc2O1 (stereo not drawn) | . | 23* | . | . | . | .
Cc1nc(-c2cccc(NC(=O)c3cccc(S(=O)(=O)N4CCCC4)c3)c2)cs1 | . | 1 | . | . | . | .
CCCCCCc1cc2cc(C(=O)NCc3ccccc3)c(=N)oc2cc1O | -5 | -1 | -29 | 75 | 146* | 40
Cc1csc(NC(=O)c2cc(=O)[nH]c3ccccc23)n1 | -5 | 2 | -8 | 69* | 4 | 30
Cc1cccc(OCc2nnc(SCC(=O)O)n2-c2ccccc2)c1 | 0 | 0 | . | . | 5 | .
CCOCCCNc1c2c(nc3cc(-c4ccc(F)cc4)nn13)CCC2 | 10 | 1 | -3 | -1 | 2 | -1
CN1CCc2nc(NC(=O)c3cccc(S(=O)(=O)N4CCc5ccccc54)c3)sc2C1 | -1 | 1 | -38 | 84* | 48* | 45
Cc1cccn2c(CNCCc3ccccn3)c(C(=O)N3CCOCC3)nc12 | 2 | 29* | . | . | ? | .
SMILES | MEX-5 binding | LANA-H2B inh | EBV gp42 block | Runt-SMMHC FRET | RanGTP-Impb inh | Runt-CBFb FRET
O=C(NC(=S)NCCO)c1sc2ccccc2c1Cl | 2 | 0 | 11 | -7 | -2 | 3
Cc1cc(C)n2c(=S)[nH]nc2n1 | 7 | -3 | -21 | 59* | 1 | 11
CCc1cc2c(CN(C)Cc3ccccc3F)cc(=O)oc2cc1O | 1 | 8 | . | . | 54* | .
Cc1cc(O)c(CN(C)C)c2c1C(=O)/C(=C/c1ccco1)O2 | -37* | 3 | . | . | -46 | .
CCC(=O)Nc1nn(C)c2nc3c(C)cccc3cc12 | -1 | 2 | 17 | 86 | 22* | 18
COc1ccc(C2(C)NC(=O)N(CC(=O)Nc3ccc(C)cc3Br)C2=O)cc1OC (stereo not drawn) | 0 | 6 | . | . | 8 | .
COC(=O)c1ccccc1NC(=O)CN(c1c(C)cccc1C)S(C)(=O)=O | 1 | 0 | . | . | 7 | .
CN(C)c1nc(-c2ccccc2)c2cc(Cl)ccc2n1 | 4 | 2 | . | . | 21* | .
CCOC(=O)C1CCN(S(=O)(=O)c2ccc(Cl)s2)CC1 | 1 | -3 | . | . | -2 | .
COc1cc(/C=N/N2CCN(C3c4ccccc4-c4ccccc43)CC2)cc(OC)c1O | -4 | 0 | -7 | 56* | 1 | 50
O=C(N/N=C/c1cccc(F)c1)c1c(O)c2ccccc2[nH]c1=O | 1 | + | 3 | -5 | 1 | -7
COc1ccccc1C(=O)NC(=O)COC(=O)CCOc1ccccc1C | -1 | 2 | . | . | 0 | .
O=C(OCC(O)CO)c1ccccc1Nc1ccnc2cc(Cl)ccc12 (stereo not drawn) | . | 2 | . | . | . | .
CC(C)(C)c1cnnn1-c1ccc(/C=N/Nc2ccc([N+](=O)[O-])cc2)cc1 | -2 | -4 | -43 | -24 | 34* | -28
CCn1c(=N)c(S(=O)(=O)c2ccc(Cl)cc2)cc2c(=O)n3ccccc3nc21 | -1 | . | -9 | . | 2 | .
O=C1C=CC(=O)C(C2=C3C(=O)N(CCc4ccccc4)CC(=O)N3CCC2)=C1 | -47* | 4 | -17 | 33 | 5 | 21
CC1CC1c1ccc(/C=C(\C#N)C(=O)Nc2cccc(Cl)c2Cl)o1 (stereo not drawn) | -7 | 0 | -14 | -112 | 40* | -20
N=c1oc2ccc3ccccc3c2cc1C(N)=S | 3 | 2 | -1 | 92* | 76* | 118*
CC1(C)CC(=O)C2=C(C1)OC(N)=C(C#N)C2c1cc2c(cc1[N+](=O)[O-])OCO2 (stereo not drawn) | -56* | i | 94* | -26 | -18 | -12
